Activity calls are given as the source filed them. The rule behind the calls is not given here.
How the values were obtained:
[1] = (§1) Toxicity in BALB/c mouse infected with Trypanosoma cruzi MHOM/Pe/2011/Arequipa;DTU 5 bloodstream trypomastigote assessed as change in serum alkaline phosphatase level in acute phase at 20 mg/kg/day, po administered for 5 consecutive days and measured on day 100 post infection by biochemical analysis relative to control; type: organism-based; details: in vivo
[2] = as §1, with “days starting from day 8 post infection” for “days”, “measured at” for “measured on”, “day 14” for “day 100”; type: organism-based; details: in vivo
Trypanosoma cruzi [3] = assay: Antitrypanosomal activity against Trypanosoma cruzi MHOM/Pe/2011/Arequipa;DTU 5 epimastigote assessed as effect on parasite glycolytic pathway by measuring change in succinate excretion after 72 hrs by H NMR method; type: functional, organism-based
How it was run: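 Cells were spun at 800 × g for 10 min and culture supernatants analysed by 1H NMR. Catabolite peaks were expressed as % variation versus untreated parasites.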

[4] = as §1, with “chronic” for “acute”, “starting from day 70 post infection” for “and”, “infection” for “infection by biochemical analysis”; type: organism-based; details: in vivo
[5] = Mutagenecity against Salmonella typhimurium TA1535 assessed as number of colonies at 22.2 ug/plate in absence of Sprague-Dawley rat S9 measured after 48 hrs by Ames test (reference value: 13.3 +/- 2.5); type: toxicity; details: salmonella enterica subsp. enterica serovar typhimurium, s9, 48 h
[6] = Toxicity in BALB/c mouse infected with Trypanosoma cruzi MHOM/Pe/2011/Arequipa;DTU 5 bloodstream trypomastigote assessed as decrease in serum aspartate aminotransferase level in chronic phase at 20 mg/kg/day, po administered for 5 consecutive days starting from day 70 post infection measured on day 100 post infection relative to control; type: organism-based; parameters: scale not given: the % may be the effect or the level left; details: in vivo
[7] = Mutagenecity against Salmonella typhimurium TA 100 assessed as number of colonies at 66.7 ug/plate in absence of Sprague-Dawley rat S9 with metabolic activation measured after 48 hrs by Ames test (reference value: 35.7 +/- 0.6); type: toxicity; details: salmonella enterica subsp. enterica serovar typhimurium, s9, 48 h
[8] = Mutagenecity against Salmonella typhimurium TA 100 assessed as number of colonies at 200 ug/plate in presence of Sprague-Dawley rat S9 with metabolic activation measured after 48 hrs by Ames test (reference value: 47.3 +/- 5.7); type: toxicity, subcellular; details: salmonella enterica subsp. enterica serovar typhimurium, s9, 48 h
[9] = Mutagenecity against Salmonella typhimurium TA1535 assessed as number of colonies at 66.7 ug/plate in absence of Sprague-Dawley rat S9 measured after 48 hrs by Ames test (reference value: 13.3 +/- 2.5); type: toxicity; details: salmonella enterica subsp. enterica serovar typhimurium, s9, 48 h
[10] = Mutagenecity against Salmonella typhimurium TA 100 assessed as number of colonies at 66.7 ug/plate in presence of Sprague-Dawley rat S9 with metabolic activation measured after 48 hrs by Ames test (reference value: 47.3 +/- 5.7); type: toxicity, subcellular; details: salmonella enterica subsp. enterica serovar typhimurium, s9, 48 h
[11] = Mutagenecity against Salmonella typhimurium TA 102 assessed as number of colonies at 22.2 ug/plate in absence of Sprague-Dawley rat S9 with metabolic activation measured after 48 hrs by Ames test (reference value: 78.7 +/- 7.8); type: toxicity; details: salmonella enterica subsp. enterica serovar typhimurium, s9, 48 h
[12] = Mutagenecity against Salmonella typhimurium TA 102 assessed as number of colonies at 7.4 ug/plate in presence of Sprague-Dawley rat S9 with metabolic activation measured after 48 hrs by Ames test (reference value: 72 +/- 1); type: toxicity, subcellular; details: salmonella enterica subsp. enterica serovar typhimurium, s9, 48 h
[13] = Mutagenecity against Salmonella typhimurium TA1535 assessed as number of colonies at 200 ug/plate in presence of Sprague-Dawley rat S9 measured after 48 hrs by Ames test (reference value: 5 +/- 3.6); type: toxicity, subcellular; details: salmonella enterica subsp. enterica serovar typhimurium, s9, 48 h
[14] = Mutagenecity against Salmonella typhimurium TA1535 assessed as number of colonies at 22.2 ug/plate in presence of Sprague-Dawley rat S9 measured after 48 hrs by Ames test (reference value: 5 +/- 3.6); type: toxicity, subcellular; details: salmonella enterica subsp. enterica serovar typhimurium, s9, 48 h
[15] = Mutagenecity against Salmonella typhimurium TA1535 assessed as number of colonies at 7.4 […] in presence of Sprague-Dawley rat S9 measured after 48 hrs by Ames test (reference value: 5 +/- 3.6); type: toxicity, subcellular; details: salmonella enterica subsp. enterica serovar typhimurium, s9, 48 h
[16] = Mutagenecity against Salmonella typhimurium TA98 assessed as number of colonies at 22.2 ug/plate in absence of Sprague-Dawley rat S9 measured after 48 hrs by Ames test (reference value: 3 +/- 2.6); type: toxicity; details: salmonella enterica subsp. enterica serovar typhimurium, s9, 48 h
Trypanosoma cruzi [17] = assay: Antitrypanosomal activity against Trypanosoma cruzi MHOM/Pe/2011/Arequipa;DTU 5 bloodstream trypomastigote infected in BALB/c mouse assessed as reduction in parasitemia […] at 20 mg/kg/day, po administered for 5 consecutive days starting from day 8 post infection measured every 2 to 3 days starting from day 7 post infection by Neubauer chamber relative to untreated control; type: functional; parameters: scale not given: the % may be the effect or the level left
How it was run: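 Female BALB/c mice (three per group) were infected i.p. with 5 × 10^5 Arequipa bloodstream trypomastigotes, with parasitemia confirmed on day 7 pi. Oral dosing was 20 mg/kg/day on days 8–12 pi in 5% DMSO/0.5% HPMC; controls received vehicle. Bloodstream trypomastigotes were counted through the acute phase until day 48 pi.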

[18] = Mutagenecity against Salmonella typhimurium TA97a assessed as number of colonies at 7.4 ug/plate in presence of Sprague-Dawley rat S9 with metabolic activation measured after 48 hrs by Ames test (reference value: 55 +/- 7.1); type: toxicity, subcellular; details: salmonella enterica subsp. enterica serovar typhimurium, s9, 48 h
[19] = Mutagenecity against Salmonella typhimurium TA 102 assessed as number of colonies at 200 ug/plate in presence of Sprague-Dawley rat S9 with metabolic activation measured after 48 hrs by Ames test (reference value: 72 +/- 1); type: toxicity, subcellular; details: salmonella enterica subsp. enterica serovar typhimurium, s9, 48 h
[20] = Mutagenecity against Salmonella typhimurium TA97a assessed as number of colonies at 22.2 ug/plate in absence of Sprague-Dawley rat S9 with metabolic activation measured after 48 hrs by Ames test ( Rvb = 37 +/- 6.5); type: toxicity; details: salmonella enterica subsp. enterica serovar typhimurium, s9, 48 h
[21] = Mutagenecity against Salmonella typhimurium TA1535 assessed as number of colonies at 66.7 ug/plate in presence of Sprague-Dawley rat S9 measured after 48 hrs by Ames test (reference value: 5 +/- 3.6); type: toxicity, subcellular; details: salmonella enterica subsp. enterica serovar typhimurium, s9, 48 h
[22] = Mutagenecity against Salmonella typhimurium TA 102 assessed as number of colonies at 7.4 ug/plate in absence of Sprague-Dawley rat S9 with metabolic activation measured after 48 hrs by Ames test (reference value: 78.7 +/- 7.8); type: toxicity; details: salmonella enterica subsp. enterica serovar typhimurium, s9, 48 h
[23] = (§2) Toxicity in BALB/c mouse infected with Trypanosoma cruzi MHOM/Pe/2011/Arequipa;DTU 5 bloodstream trypomastigote assessed as increase in serum total bilirubin level in chronic phase at 20 mg/kg/day, po administered for 5 consecutive days starting from day 70 post infection and measured at day 76 post infection relative to control; type: organism-based; details: in vivo
[24] = as §1, with “serum aspartate aminotransferase” for “serum alkaline phosphatase”, “days starting from day 8 post infection” for “days”, “measured at” for “measured on”, “day 14” for “day 100”; type: organism-based; details: in vivo
Trypanosoma cruzi [25] = assay: Inhibition of Trypanosoma cruzi MHOM/Pe/2011/Arequipa;DTU 5 epimastigote Fe-SOD at 25 uM
How it was run: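 Fe-SOD excreted by exponentially growing T. cruzi Arequipa epimastigotes cultured in supplemented MTL at 28 °C. Protein quantified by Bradford. SOD activity measured by the Beyer–Fridovich method. IC50 from inhibition curves by nonlinear regression. Mean of three independent determinations ± standard deviation.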

[26] = as §2, with “change” for “increase”, “urea” for “total bilirubin”; type: organism-based; details: in vivo
[27] = as §1, with “urea” for “alkaline phosphatase”, “days starting from day 8 post infection” for “days”; type: organism-based; details: in vivo
[28] = as §2, with “decrease” for “increase”, “alkaline phosphatase” for “total bilirubin”; type: organism-based; parameters: scale not given: the % may be the effect or the level left; details: in vivo

O=C(Cn1ccnc1[N+](=O)[O-])NCc1ccccc1 [BENZNIDAZOLE]
Activity [1]: > 10% | Activity [2]: > 10% | Activity (Trypanosoma cruzi [3]): Active

O=C(CCN1CCN(c2ccc(Cl)cc2)CC1)c1ccc(O)cc1
Activity [4]: > 10% | Activity [5]: 4 | Activity [6]: <= 10% | Activity [7]: 38 | Activity [8]: 42.3 | Activity [9]: 3.7 | Activity [10]: 54.7 | Activity [11]: 69.7 | Activity [12]: 75 | Activity [13]: 7 | Activity [14]: 3 | Activity [15]: 5.5 | Activity [16]: 4.7 | Activity (Trypanosoma cruzi [17]): 70% | Activity [18]: 44.3 | Activity [19]: 78 | Activity [20]: 35.7 | Activity [21]: 3.3 | Activity [22]: 72

O=C(CCN1CCN(c2ccc(C(F)(F)F)cc2)CC1)c1ccc(O)cc1
Activity [23]: > 40% | Activity [24]: > 10% | inhibition (Trypanosoma cruzi [25]): Active | Activity [26]: > 10% | Activity [27]: > 10% | Activity [28]: <= 10%

Source: ChEMBL document CHEMBL4402517, “Rational modification of Mannich base-type derivatives as novel antichagasic compounds: Synthesis, in vitro and in vivo evaluation” (Bioorg Med Chem, 2019)
